High-throughput results deposited in PubChem by Broad Institute.
ARNT TACC3 PPI = disruptors of human ARNT/TACC3 interaction; AID 623870; inhibition, % at 9.99 µM; actives 0.66% (n = 390,000); AlphaScreen His-ARNT PAS-B/GST-TACC3 binding, luminescence; TACC3 fragment carries E629A point mutation;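 active = mean inhibition of replicates at least 50% and at least half of replicates each reaching 50%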
DYRK1A inh = Dyrk1A (rat) kinase inhibition | inhibition, % at 12.5 µM | actives 0.43% (n = 310,000) | ADP-Glo luminescence, NFATc1 peptide | AID 504441; in the data active = inhibition above about 50%
CAL PDZ FP-1 = inhibitors of human CAL PDZ peptide binding. Q9HD26. purified CAL PDZ, TMR-peptide fluorescence polarization, 1 h. inhibition, % at 20 µM. actives 0.02% (n = 330,000). AID 504414;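 active = highest replicate inhibition of at least 40%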
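Control set: unlabelled peptide and DMSO controls / Material: purified CerCALP PDZ construct / Timing: 1 h incubation at room temperature before polarization reading / Doses: 20 µM, one dose / Detection: fluorescence polarization (mP)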
CAL PDZ FP-2 = blocks peptide binding to the human CAL PDZ domain; purified CAL PDZ, TMR-peptide fluorescence polarization, 1 h; inhibition, % at 24.9 µM; Q9HD26; AID 602252; actives 0.92% (n = 300,000);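 active = mean inhibition of at least 30% with at least half of replicates also reaching 30%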
A number is an active result; n = inactive; x = no result shown; + = active, no number; ! = repeats disagree. Hits are enriched below; roughly 1.4% of the tested compounds scored in any of these assays.

SMILES	ARNT TACC3 PPI	DYRK1A inh	CAL PDZ FP-1	CAL PDZ FP-2
COC(=O)[C@@H]1[C@@H](CO)[C@@H]2Cn3c(ccc(C4=CCCCC4)c3=O)[C@@H]2N1C(=O)C1CCCC1	n	x	x	x
O=C1CN(C(=O)COc2ccccc2Cl)c2ccccc2N1	n	n	n	45
O=C1CN(C(=O)COc2ccccc2F)c2ccccc2N1	n	n	n	n
Cc1ccc(CNc2ccc(O)cc2)cc1	24	n	n	n
N#CC(C#N)=Cc1c(N2CCN(c3ccccc3)CC2)nc2ccccn2c1=O	n	n	n	48
CCN(CC)S(=O)(=O)c1ccc(N2CCCC2)c(NC(=O)C2CCCCC2)c1	n	x	n	40
Cc1nc(N)[nH]c(=O)c1CC(=O)OCCCl	n	n	n	56
C[C@@H]1CN([C@H](C)CO)C(=O)c2cc(-c3cncnc3)cnc2O[C@H]1CN(C)C(=O)c1ccccc1F	+	x	x	x
CCOC(=O)c1cc([N+](=O)[O-])sc1N	n	n	n	62
Cc1[nH]c2ccccc2c1/C=N/Nc1nc2ccccc2[nH]1	45	n	n	x
Nc1ncnc(Sc2ccc(Cl)cc2)c1[N+](=O)[O-]	48.7	n	n	n
Cc1ccccc1S(=O)(=O)NCC[C@@H]1CC[C@@H](NC(=O)C2CCCCC2)[C@@H](CO)O1	n	x	x	x
Nc1ncnc2c1ncn2C1O[C@H](CO)[C@@H](O)[C@@H]1O (some centres not stated)	n	n	n	n
CCCn1c(=O)c2c(nc3n2CCCN3Cc2ccccc2)n(C)c1=O	49	n	n	n
COc1ccc(S(=O)(=O)N(C)C[C@@H]2Oc3ncc(C#CC4(O)CCCC4)cc3C(=O)N([C@@H](C)CO)C[C@@H]2C)cc1	n	x	x	x
O=C(C[C@H]1CC[C@@H](NC(=O)c2ccccn2)[C@@H](CO)O1)NCc1cc(F)cc(F)c1	n	x	x	x
Cc1ccc(S(=O)(=O)N2c3ccccc3-c3c(ssc3=S)C2(C)C)cc1	n	n	n	n
CC(C)NC(=O)N(C)C[C@H]1Oc2cc(-c3ccncc3)ccc2S(=O)(=O)N([C@H](C)CO)C[C@H]1C	n	x	x	x
O=Nc1c(O)ccc2cc(S(=O)(=O)O)ccc12	18	n	n	n
Cc1noc(C)c1S(=O)(=O)Nc1ccc2c(c1)C(=O)N([C@@H](C)CO)C[C@@H](C)[C@@H](CN(C)S(=O)(=O)c1cccs1)OCCCC[C@@H](C)O2	n	x	x	x
CCOC(=O)C1=C(O)/C(=C\c2ccc(O)c(OCC)c2)N=C1C	n	x	n	62.7
CN(C)c1ccc2cc(S(=O)(=O)O)cc(O)c2c1	36	x	n	x
O=C(C[C@H]1CC[C@@H]2[C@H](COC[C@H](O)CN2S(=O)(=O)c2ccc(F)cc2)O1)N[C@@H]1CCN(Cc2ccccc2)C1	n	x	x	x
C[C@H]1CN([C@@H](C)CO)S(=O)(=O)c2ccc(C#CCN(C)C)cc2O[C@@H]1CN(C)S(C)(=O)=O	n	x	x	x
O=C(Oc1ccc(N(Cc2cccs2)C2=NS(=O)(=O)c3ccccc32)cc1)c1ccco1	n	n	n	n
SMILES	ARNT TACC3 PPI	DYRK1A inh	CAL PDZ FP-1	CAL PDZ FP-2
C[C@@H]1CN([C@H](C)CO)C(=O)c2cccc(NC(=O)C3CCOCC3)c2O[C@@H]1CN(C)Cc1ccc(Oc2ccccc2)cc1	n	x	x	x
CCNc1nc(NCC)nc(C(=O)OCCO)n1	49	n	n	x
CC(=O)c1cccc(NC(=O)C(C)OC(=O)CCn2c(C)csc2=O)c1 (configuration not stated)	x	n	n	62
Cc1ccc(S(=O)(=O)Nc2ccc3c(c2)C(=O)N([C@@H](C)CO)C[C@@H](C)[C@H](CN(C)Cc2ccncc2)OCCCC[C@@H](C)O3)cc1	n	x	x	x
CCC(=O)N(C)C[C@@H]1Oc2ncc(-c3ccccc3OC)cc2C(=O)N([C@H](C)CO)C[C@H]1C	n	x	x	x
CCOC(=O)c1sc(NC(=O)Nc2ccc(Cl)cc2)nc1C	n	n	n	52
COc1ccc(CNC(=O)CCN2C(=S)NC(C)(C)CC2C)cc1 (configuration not stated)	n	n	n	65
CN1C(=O)c2cc(NC(=O)C3CCOCC3)ccc2OC[C@@H]2O[C@@H](CC(=O)NC3CCCC3)CC[C@@H]21	n	x	x	x
CN(CC1CCCO1)S(=O)(=O)c1ccc(C(=O)Nc2nc(-c3ccccn3)cs2)cc1 (configuration not stated)	59	n	n	n
NC1=NC(=O)/C(=C\c2ccco2)S1	n	n	n	n
O=c1[nH]c(Nc2ccccn2)cc2ccccc12	n	n	n	n
O=C(COc1ccc(Cl)cc1Cl)Nc1nnc(C2=COCCO2)o1	n	n	n	n
O=C(CSc1ccccn1)N/N=C/c1ccccc1[N+](=O)[O-]	n	n	n	n
COc1ccc(CCNC(=O)Cn2c(-c3nonc3N)nc3ccccc32)cc1OC	n	n	x	40.5
O=C([C@H]1[C@H](CO)[C@H]2Cn3c(cccc3=O)[C@@H]1N2Cc1cccc(Cl)c1)N1CCCCC1	n	x	x	x
S=C(NCc1ccccn1)Nc1ccc(Cl)c(Cl)c1	x	n	n	n
Cc1ccc(NC(=O)c2cccs2)cc1NC(=O)c1cccnc1	n	n	n	105
CC1(C)OC(=O)C(=Cc2ccc(-c3ccc(S(N)(=O)=O)cc3)o2)C(=O)O1	n	n	n	n
CCS(=O)(=O)Nc1ccc2c(c1)C(=O)N(C)C[C@@H](OC)[C@@H](C)CN(C)[C@H](C)CO2	n	x	x	x
Cc1ccccc1NC1=NC(=S)N(c2ccccc2)C12CCOC(C)(C)C2 (configuration not stated)	n	n	n	42
COC(=O)c1ccncc1N	n	n	n	n
c1ccn(CCc2ccncc2)c1	n	n	n	n
Nc1c2c(nc3ccccc13)CSCC2	n	n	n	49.6
C=CCNC(=O)/C(=C/c1ccco1)NC(=O)c1ccc(Br)o1	n	n	n	n
COC(=O)CCc1c(C)nc(N)[nH]c1=O	n	n	n	n
SMILES	ARNT TACC3 PPI	DYRK1A inh	CAL PDZ FP-1	CAL PDZ FP-2
COc1ccccc1-c1ccc([C@@H]2[C@H]3CN(C(=O)c4cccnc4)CCCCN3[C@H]2CO)cc1	n	x	x	x
COc1ccc(-c2cc(C(F)(F)F)nc(SCC(=O)N3CCOCC3)n2)cc1OC	n	n	n	x
Cc1ccc([N+](=O)[O-])c(OCCN2CCCCCC2)c1	n	n	n	57
COC(=O)c1ccccc1NC(=O)C1CCN(C(=O)c2cc(OC)cc(OC)c2)CC1	n	n	n	115.3
CN(CCCC1CCCC1)C(=O)CC1C(=O)NCCN1Cc1ccc(F)cc1 (configuration not stated)	n	n	n	40.8
CCn1cc(C(=O)NC2CCCCCC2)c2cc(OC)c(OC)cc2c1=O	n	n	n	48
CNC(=O)C[C@H]1CC[C@@H]2[C@H](COC[C@@H](O)CN2Cc2ccc(Cl)c(Cl)c2)O1	n	x	x	x
CCCN(CC(=O)Nc1ccccc1C)C(=O)c1sc2ccccc2c1Cl	n	x	n	61
O=C(O)CCCCCNS(=O)(=O)c1cccc2c1C(=O)c1ccccc1C2=O	58	n	n	n
Oc1cc(Nc2ccccc2)cc2cccnc12	65.8	n	n	n
COc1cc(Cc2nccc3cc(OC)c(OC)cc23)c(NC(C)=O)cc1OC	n	n	x	n
O=C(Nc1nccs1)[C@H]1[C@H](CO)[C@H]2Cn3c(ccc(-c4ccccc4)c3=O)[C@H]2N1CC1CCCC1	n	x	x	x
